# In ChEMBL document CHEMBL2146363, “Allylic thiocyanates as a new class of antitubercular agents” (Bioorg Med Chem Lett, 2012):
# Tested on: Mycobacterium tuberculosis
# Assay: Antitubercular activity against Mycobacterium tuberculosis H37Rv in GAS medium after 4 days by microplate alamar blue assay
# Type: functional
# Details: 96 h
# Summary of the method: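 Replicating M. tuberculosis H37Rv grown in GAS (glycerol–alanine–salts) medium. MIC determined by microplate Alamar Blue assay (MABA).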
row,SMILES,MIC
1,COC(=O)/C(=C/c1ccccc1)CSC(=N)Nc1ccccc1,16 µM
2,COC(=O)/C(=C/c1ccc([N+](=O)[O-])cc1)CN=[N+]=[N-],4 µM
3,COC(=O)/C(=C/c1ccccc1[N+](=O)[O-])CN=[N+]=[N-],64 µM
4,COC(=O)/C(=C/C=C/c1ccccc1)CN=[N+]=[N-],64 µM
5,COC(=O)/C(=C/c1ccc2c(c1)OCO2)CN=[N+]=[N-],64 µM
6,COC(=O)/C(=C/c1ccc(OC)cc1)CN=[N+]=[N-],> 128 µM
7,COC(=O)/C(=C/c1ccccc1)CN=[N+]=[N-],> 128 µM
8,COC(=O)/C(=C/c1ccc2ccccc2c1)CN=[N+]=[N-],> 128 µM
9,COC(=O)/C(=C/c1ccc(Cl)cc1)CN=[N+]=[N-],> 128 µM
10,COC(=O)/C(=C/c1ccccc1Cl)CN=[N+]=[N-],> 128 µM
11,COC(=O)/C(=C/c1ccc(Cl)cc1Cl)CN=[N+]=[N-],> 128 µM
12,COC(=O)/C(=C/c1ccc([N+](=O)[O-])cc1)CSC#N,> 128 µM
13,COC(=O)/C(=C/c1ccccc1[N+](=O)[O-])CSC#N,8 µM
14,COC(=O)/C(=C/C=C/c1ccccc1)CSC#N,> 128 µM
15,COC(=O)/C(=C/c1ccc2c(c1)OCO2)CSC#N,> 128 µM
16,COC(=O)/C(=C/c1ccc(OC)cc1)CSC#N,16 µM
17,COC(=O)/C(=C/c1ccc(OC)c(OC)c1)CSC#N,16 µM
18,COC(=O)/C(=C/c1ccccc1)CSC#N,1 µM
19,COC(=O)/C(=C/c1ccc2ccccc2c1)CSC#N,0.25 µM
20,COC(=O)/C(=C/c1ccc(C)cc1)CSC#N,0.5 µM
21,COC(=O)/C(=C/c1ccc(Cl)cc1)CSC#N,0.25 µM

row,SMILES,MIC
1,COC(=O)/C(=C/c1ccccc1Cl)CSC#N,> 128 µM
2,COC(=O)/C(=C/c1ccc(Cl)cc1Cl)CSC#N,> 128 µM
3,COC(=O)/C(=C/c1ccccc1Br)CSC#N,0.25 µM
4,COC(=O)/C(=C/c1ccc(Br)cc1)CSC#N,0.25 µM
5,COC(=O)/C(=C/c1ccc(F)cc1)CSC#N,0.5 µM
6,COC(=O)/C(=C/c1ccc([N+](=O)[O-])cc1)CSC(=N)N,8 µM
7,COC(=O)/C(=C/c1ccc2c(c1)OCO2)CSC(=N)N,> 128 µM
8,COC(=O)/C(=C/c1ccc(OC)cc1)CSC(=N)N,32 µM
9,COC(=O)/C(=C/c1ccccc1)CSC(=N)N,64 µM
10,COC(=O)/C(=C/c1ccccc1Cl)CSC(=N)N,> 128 µM
11,COC(=O)/C(=C/c1ccc([N+](=O)[O-])cc1)CSC(=N)Nc1ccccc1,4 µM
12,COC(=O)/C(=C/c1cccc([N+](=O)[O-])c1)CSC(=N)Nc1ccccc1,16 µM
13,COC(=O)/C(=C/c1ccccc1[N+](=O)[O-])CSC(=N)Nc1ccccc1,16 µM
14,COC(=O)/C(=C/c1ccc2c(c1)OCO2)CSC(=N)Nc1ccccc1,16 µM
15,COC(=O)/C(=C/c1ccc(OC)cc1)CSC(=N)Nc1ccccc1,16 µM
16,COC(=O)/C(=C/c1ccc(C)cc1)CSC(=N)Nc1ccccc1,16 µM
17,COC(=O)/C(=C/c1ccc(Cl)cc1)CSC(=N)Nc1ccccc1,8 µM
18,COC(=O)/C(=C/c1ccc(F)cc1)CSC(=N)Nc1ccccc1,8 µM
19,COC(=O)/C(=C/c1ccccc1)CS/C(=N\C(C)=O)NC(C)=O,32 µM
20,COC(=O)/C(=C/c1ccccc1Cl)CS/C(=N\C(C)=O)NC(C)=O,32 µM

# Tested on: Mycobacterium tuberculosis
# Assay: Antitubercular activity against Mycobacterium tuberculosis H37Rv in 7H12 medium after 4 days by microplate alamar blue assay
# Type: functional
# Details: 96 h
# Summary of the method: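 Replicating M. tuberculosis H37Rv tested in Middlebrook 7H12 medium, which lacks glycerol and uses palmitic acid as carbon source. MIC read by microplate Alamar Blue assay (MABA).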
row,SMILES,MIC
1,COC(=O)/C(=C/c1ccc([N+](=O)[O-])cc1)CN=[N+]=[N-],> 32 µM
2,COC(=O)/C(=C/c1ccc2ccccc2c1)CSC#N,32 µM
3,COC(=O)/C(=C/c1ccc(C)cc1)CSC#N,8 µM
4,COC(=O)/C(=C/c1ccc(Cl)cc1)CSC#N,8 µM
5,COC(=O)/C(=C/c1ccccc1Br)CSC#N,8 µM
6,COC(=O)/C(=C/c1ccc(Br)cc1)CSC#N,16 µM
7,COC(=O)/C(=C/c1ccc(F)cc1)CSC#N,16 µM
8,COC(=O)/C(=C/c1ccc([N+](=O)[O-])cc1)CSC(=N)N,64 µM
9,COC(=O)/C(=C/c1ccc([N+](=O)[O-])cc1)CSC(=N)Nc1ccccc1,> 32 µM

# Tested on: not listed separately
# Assay: Selectivity ratio of IC50 for african green monkey Vero cells to MIC for Mycobacterium tuberculosis H37Rv in GAS medium
# Type: functional
# Details: not given
row,SMILES,Selectivity ratio
1,COC(=O)/C(=C/c1ccc2ccccc2c1)CSC#N,>100
2,COC(=O)/C(=C/c1ccccc1Br)CSC#N,>100
3,COC(=O)/C(=C/c1ccc(Br)cc1)CSC#N,>100

# Tested on: Vero
# Assay: Cytotoxicity against african green monkey Vero cells after 72 hrs by MTS assay
# Type: cell-based
# Details: Chlorocebus sabaeus
# Summary of the method: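 African green monkey kidney VERO cell line; toxicity read as half-maximal inhibitory concentration (IC50). Each reported value is the average of three individual measurements, rounded to the nearest dilution.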
row,SMILES,IC50
1,COC(=O)/C(=C/c1ccc([N+](=O)[O-])cc1)CN=[N+]=[N-],> 64 µM
2,COC(=O)/C(=C/c1ccc2ccccc2c1)CSC#N,32 µM
3,COC(=O)/C(=C/c1ccc(C)cc1)CSC#N,32 µM
4,COC(=O)/C(=C/c1ccc(Cl)cc1)CSC#N,16 µM
5,COC(=O)/C(=C/c1ccccc1Br)CSC#N,32 µM
6,COC(=O)/C(=C/c1ccc(Br)cc1)CSC#N,32 µM
7,COC(=O)/C(=C/c1ccc(F)cc1)CSC#N,32 µM
8,COC(=O)/C(=C/c1ccc([N+](=O)[O-])cc1)CSC(=N)Nc1ccccc1,> 64 µM

# Tested on: Mycobacterium tuberculosis
# Assay: Antitubercular activity against Mycobacterium tuberculosis H37Rv in 7H12 medium incubated for 10 days in anaerobic condition followed by incubation for 48 hrs in aerobic condition by low oxygen recovery assay
# Type: functional
# Details: not given
# Summary of the method: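 Non-replicating M. tuberculosis H37Rv tested in 7H12 medium (palmitic acid carbon source, no glycerol) under low-oxygen conditions by the low-oxygen-recovery assay (LORA), which models persistence or latency. Read-out is MIC.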
row,SMILES,MIC
1,COC(=O)/C(=C/c1ccc([N+](=O)[O-])cc1)CN=[N+]=[N-],16 µM
2,COC(=O)/C(=C/c1ccc2ccccc2c1)CSC#N,16 µM
3,COC(=O)/C(=C/c1ccc(C)cc1)CSC#N,16 µM
4,COC(=O)/C(=C/c1ccc(Cl)cc1)CSC#N,8 µM
5,COC(=O)/C(=C/c1ccccc1Br)CSC#N,4 µM
6,COC(=O)/C(=C/c1ccc(Br)cc1)CSC#N,16 µM
7,COC(=O)/C(=C/c1ccc(F)cc1)CSC#N,16 µM
8,COC(=O)/C(=C/c1ccc([N+](=O)[O-])cc1)CSC(=N)Nc1ccccc1,> 64 µM
